Measured values taken from ChEMBL document CHEMBL4145683, “Total Synthesis and Structure-Activity Relationships Study of Odilorhabdins, a New Class of Peptides Showing Potent Antibacterial Activity” (J Med Chem, 2018).
Values after ≈ are worked out from the molar mass of the structure shown. Active and inactive are the calls of the source. The rule behind the calls is not given here. Positions of bridges follow the written chain, without caps; N, C: chain ends. Non-standard residues stand in square brackets, D forms with d. Residues, ends and D or L forms follow the SMILES beside them. *: point of attachment. Dab(3S-OH) = NC[C@H](O)[C@H](N)C(=O)O; ΔZArg = N=C(N)NCC/C=C(\N)C(=O)O; dOrn = NCCC[C@@H](N)C(=O)O; X1 = CC[C@H](C)CCCCC(=O)*; Dab = NCC[C@H](N)C(=O)O; NH(CH2)4NH2 = NCCCCN*

Columns and labels:
Escherichia coli [1] = assay: microbe, parasite or virus in culture; details: ATCC 25922
Escherichia coli [2] = assay: Inhibition of bacterial protein synthesis in cell-free Escherichia coli incubated for 1 hr and measured for every 20 mins by bacterial cell-free transcription-translation assay; format: functional; details: Escherichia coli
Procedure, shortened: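 E. coli cell-free coupled transcription-translation used a GFP gene in pEXP5-CT as template, started with 1 μg plasmid in 50 μL reactions. Feed buffer was added at 30 min, with incubation at 30 °C. Fluorescence (ex 475/em 520 nm) was read every 20 min. IC50 was taken at 1 h after feed addition from a four-parameter log(inhibitor)–response fit. Duplicates.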

Klebsiella pneumoniae [3] = assay: Antimicrobial activity against Klebsiella pneumoniae ATCC 43816 by broth microdilution method; format: functional
Procedure, shortened: (§1)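 Broth microdilution MIC per CLSI M07-A10, with inoculum prepared by direct colony suspension. Reference strains were from ATCC and NCTC.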

Escherichia coli [4] = assay: Antimicrobial activity against Escherichia coli ATCC BAA-2452 by broth microdilution method; format: functional
Procedure, shortened: as §1

Klebsiella pneumoniae [5] = assay: Antimicrobial activity against Klebsiella pneumoniae ATCC BAA-1904 by broth microdilution method; format: functional
Procedure, shortened: as §1

Klebsiella pneumoniae [6] = assay: Antimicrobial activity against Klebsiella pneumoniae ATCC BAA-2473 by broth microdilution method; format: functional
Procedure, shortened: as §1

Klebsiella pneumoniae [7] = assay: Antimicrobial activity against Klebsiella pneumoniae ATCC BAA-1905 by broth microdilution method; format: functional
Procedure, shortened: as §1

Klebsiella pneumoniae [8] = assay: Antimicrobial activity against Klebsiella pneumoniae NCTC 13442 by broth microdilution method; format: functional
Procedure, shortened: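 CLSI broth microdilution with direct colony suspension inoculum, per CLSI M07-A10. Reference strain taken from the NCTC collection.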

Klebsiella pneumoniae [9] = assay: Antimicrobial activity against Klebsiella pneumoniae ATCC 13883 by broth microdilution method; format: functional
Procedure, shortened: as §1

Klebsiella pneumoniae [10] = assay: Antimicrobial activity against Klebsiella pneumoniae NCTC 13438 by broth microdilution method; format: functional
Procedure, shortened: as §1

Klebsiella pneumoniae [11] = assay: Antimicrobial activity against Klebsiella pneumoniae ATCC BAA-2146 by broth microdilution method; format: functional
Procedure, shortened: as §1

Enterobacter cloacae = assay: Antimicrobial activity against Enterobacter cloacae ATCC BAA-2468 by broth microdilution method; format: functional
Klebsiella pneumoniae [12] = assay: Antimicrobial activity against Klebsiella pneumoniae NCTC 13439 by broth microdilution method; format: functional
Procedure, shortened: as §1

Escherichia coli [13] = assay: Antimicrobial activity against Escherichia coli ATCC BAA-2340 by broth microdilution method; format: functional
Procedure, shortened: as §1

Klebsiella pneumoniae [14] = assay: Antimicrobial activity against Klebsiella pneumoniae NCTC 13443 by broth microdilution method; format: functional
Procedure, shortened: as §1

Escherichia coli [15] = assay: Antimicrobial activity against Escherichia coli ATCC BAA-2469 by broth microdilution method; format: functional
Procedure, shortened: as §1

Klebsiella pneumoniae [16] = assay: Antimicrobial activity against Klebsiella pneumoniae ATCC BAA-2472 by broth microdilution method; format: functional
Procedure, shortened: as §1

Klebsiella pneumoniae [17] = assay: Antimicrobial activity against Klebsiella pneumoniae ATCC 13883 infected in neutropenic mouse pulmonary infection model assessed as reduction in lung bacterial load at 30 mg/kg, iv dosed 1 hr post infection and measured 8 hrs post infection relative to untreated control; format: functional, organism-based
Procedure, shortened: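 Neutropenia induced by intraperitoneal cyclophosphamide (150 mg/kg day 4, 100 mg/kg day 1 before infection); intranasal infection at 2 × 10^6 CFU/mouse. Single iv dose at 10 mL/kg given 1 h post-infection. An untreated group was sacrificed at 1 h for baseline burden. At 8 h, lungs were homogenized, serially diluted and plated on TSA for CFU. Comparison versus vehicle by one-way ANOVA with Dunnett's test.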

[18] = Klebsiella pneumoniae, ATCC 43816, read-out: MIC

What does the source list for N=C(N)NCC/C=C(\NC(=O)[C@H](CCCCN)NC(=O)[C@H](Cc1cnc[nH]1)NC(=O)[C@@H]1CCCN1C(=O)[C@@H](CCCN)NC(=O)CNC(=O)[C@@H](NC(=O)[C@H](CCN)NC(=O)[C@@H](N)CCCCN)[C@@H](O)CN)C(=O)N[C@@H](CCCCN)C(=O)NCCCCN (H-K[Dab][Dab(3S-OH)]G[dOrn]PHK[ΔZArg]K-{NH(CH2)4NH2})?
MIC (Escherichia coli [1]): > 64 µg/mL; IC50 (Escherichia coli [2]): 5.91 µM; MIC (Klebsiella pneumoniae [3]; [18]): 64 µg/mL (≈ 51.3 µM)

With CC[C@H](C)CCCCC(=O)N[C@@H](CCN)C(=O)N[C@H](C(=O)N[C@@H](CCN)C(=O)N[C@H]1CCNC(=O)[C@H]([C@@H](C)O)NC(=O)[C@H](CCN)NC(=O)[C@H](CCN)NC(=O)[C@H](CC(C)C)NC(=O)[C@@H](Cc2ccccc2)NC(=O)[C@H](CCN)NC1=O)[C@@H](C)O (X1-[Dab]T[Dab][Dab][Dab][dF]L[Dab][Dab]T; lactam 4-C) as the molecule, how does the MIC (Escherichia coli [4]) read?
Its MIC is 0.5 µg/mL (≈ 0.415 µM).

And the MIC (Klebsiella pneumoniae [5])?
The MIC was 0.5 µg/mL (≈ 0.415 µM).

What about the MIC (Klebsiella pneumoniae [6]) of the same molecule?
The MIC was 0.5 µg/mL (≈ 0.415 µM).

What about the MIC (Escherichia coli [1]) of the same molecule?
The MIC was 0.5 µg/mL (≈ 0.415 µM).

And the MIC (Klebsiella pneumoniae [7])?
The MIC was 0.5 µg/mL (≈ 0.415 µM).

What about the MIC (Klebsiella pneumoniae [8]) of the same molecule?
Its MIC is 0.5 µg/mL (≈ 0.415 µM).

What about the MIC (Klebsiella pneumoniae [9]) of the same molecule?
The MIC was 1 µg/mL (≈ 0.831 µM).

What about the MIC (Klebsiella pneumoniae [10]) of the same molecule?
The MIC was 0.5 µg/mL (≈ 0.415 µM).

And the MIC (Klebsiella pneumoniae [11])?
Its MIC is 1 µg/mL (≈ 0.831 µM).

And the MIC (Enterobacter cloacae)?
The MIC was 0.5 µg/mL (≈ 0.415 µM).

And the MIC (Klebsiella pneumoniae [12])?
Its MIC is 0.5 µg/mL (≈ 0.415 µM).

And the MIC (Escherichia coli [13])?
Its MIC is 0.5 µg/mL (≈ 0.415 µM).

And the MIC (Klebsiella pneumoniae [14])?
The MIC was 0.5 µg/mL (≈ 0.415 µM).

What about the MIC (Escherichia coli [15]) of the same molecule?
The MIC was 0.5 µg/mL (≈ 0.415 µM).

What about the MIC (Klebsiella pneumoniae [16]) of the same molecule?
The MIC was 0.5 µg/mL (≈ 0.415 µM).

And the MIC (Klebsiella pneumoniae [3]; [18])?
Its MIC is 0.5 µg/mL (≈ 0.415 µM).

Which MIC (Escherichia coli [4]) does the source give for CO/N=C(\C(=O)N[C@@H]1C(=O)N2C(C(=O)O)=C(CSc3nc(=O)c(O)nn3C)CS[C@H]12)c1csc(N)n1 [CEFTRIAXONE] here?
The MIC was greater than 64 µg/mL.

And the MIC (Klebsiella pneumoniae [5])?
Its MIC is greater than 64 µg/mL.

And the MIC (Klebsiella pneumoniae [6])?
Its MIC is greater than 64 µg/mL.

And the MIC (Escherichia coli [1])?
The MIC was less than 0.25 µg/mL.

And the MIC (Klebsiella pneumoniae [7])?
The MIC was greater than 64 µg/mL.

What about the MIC (Klebsiella pneumoniae [8]) of the same molecule?
Its MIC is 8 µg/mL (≈ 14.4 µM).

What about the MIC (Klebsiella pneumoniae [9]) of the same molecule?
The MIC was less than 0.25 µg/mL.

What about the MIC (Klebsiella pneumoniae [10]) of the same molecule?
Its MIC is greater than 64 µg/mL.

What about the MIC (Klebsiella pneumoniae [11]) of the same molecule?
Its MIC is greater than 64 µg/mL.

What about the MIC (Enterobacter cloacae) of the same molecule?
Its MIC is greater than 64 µg/mL.

And the MIC (Klebsiella pneumoniae [12])?
The MIC was greater than 64 µg/mL.

And the MIC (Escherichia coli [13])?
The MIC was greater than 64 µg/mL.

What about the MIC (Klebsiella pneumoniae [14]) of the same molecule?
The MIC was greater than 64 µg/mL.

And the MIC (Escherichia coli [15])?
The MIC was greater than 64 µg/mL.

What about the MIC (Klebsiella pneumoniae [16]) of the same molecule?
Its MIC is greater than 64 µg/mL.

What about the MIC (Klebsiella pneumoniae [3]; [18]) of the same molecule?
The MIC was no more than 0.125 µg/mL.

Which MIC (Escherichia coli [4]) does the source give for O=C(O)c1cn(C2CC2)c2cc(N3CCNCC3)c(F)cc2c1=O [CIPROFLOXACIN] here?
Its MIC is less than 0.125 µg/mL.

What about the MIC (Klebsiella pneumoniae [5]) of the same molecule?
The MIC was 0.5 µg/mL (≈ 1.51 µM).

What about the MIC (Klebsiella pneumoniae [6]) of the same molecule?
Its MIC is greater than 64 µg/mL.

And the MIC (Escherichia coli [1])?
The MIC was less than 0.25 µg/mL.

And the MIC (Klebsiella pneumoniae [7])?
The MIC was greater than 64 µg/mL.

What about the MIC (Klebsiella pneumoniae [8]) of the same molecule?
Its MIC is 8 µg/mL (≈ 24.1 µM).

What about the MIC (Klebsiella pneumoniae [9]) of the same molecule?
Its MIC is 0.5 µg/mL (≈ 1.51 µM).

And the MIC (Klebsiella pneumoniae [10])?
The MIC was greater than 64 µg/mL.

And the MIC (Klebsiella pneumoniae [11])?
The MIC was greater than 64 µg/mL.

What about the Activity (Klebsiella pneumoniae [17]) of the same molecule?
The Activity was “Active”.

What about the MIC (Klebsiella pneumoniae [12]) of the same molecule?
Its MIC is 32 µg/mL (≈ 96.6 µM).

And the MIC (Escherichia coli [13])?
The MIC was greater than 64 µg/mL.

And the MIC (Klebsiella pneumoniae [14])?
The MIC was greater than 64 µg/mL.

And the MIC (Escherichia coli [15])?
The MIC was greater than 64 µg/mL.

What about the MIC (Klebsiella pneumoniae [16]) of the same molecule?
The MIC was greater than 64 µg/mL.

And the MIC (Klebsiella pneumoniae [3]; [18])?
The MIC was no more than 0.125 µg/mL.

What does the source list for C[C@@H](O)[C@H]1C(=O)N2C(C(=O)O)=C(SCCNC=N)C[C@H]12 [IMIPENEM ANHYDROUS]?
MIC (Escherichia coli [4]): > 64 µg/mL; MIC (Klebsiella pneumoniae [5]): 64 µg/mL (≈ 214 µM); MIC (Klebsiella pneumoniae [6]): > 64 µg/mL; MIC (Escherichia coli [1]): 0.5 µg/mL (≈ 1.67 µM); MIC (Klebsiella pneumoniae [7]): > 64 µg/mL; MIC (Klebsiella pneumoniae [8]): > 64 µg/mL; MIC (Klebsiella pneumoniae [9]): 2 µg/mL (≈ 6.68 µM); MIC (Klebsiella pneumoniae [10]): > 64 µg/mL; MIC (Klebsiella pneumoniae [11]): > 64 µg/mL; MIC (Enterobacter cloacae): > 64 µg/mL; MIC (Klebsiella pneumoniae [12]): 64 µg/mL (≈ 214 µM); MIC (Escherichia coli [13]): 32 µg/mL (≈ 107 µM); MIC (Klebsiella pneumoniae [14]): > 64 µg/mL; MIC (Escherichia coli [15]): > 64 µg/mL; MIC (Klebsiella pneumoniae [16]): > 64 µg/mL; MIC (Klebsiella pneumoniae [3]; [18]): 1 µg/mL (≈ 3.34 µM)

Which MIC (Escherichia coli [4]) does the source give for GENTAMICIN here?
The MIC was greater than 64 µg/mL.

What about the MIC (Klebsiella pneumoniae [5]) of the same molecule?
Its MIC is 16 µg/mL.

What about the MIC (Klebsiella pneumoniae [6]) of the same molecule?
The MIC was greater than 64 µg/mL.

What about the MIC (Klebsiella pneumoniae [7]) of the same molecule?
The MIC was 32 µg/mL.

What about the MIC (Klebsiella pneumoniae [8]) of the same molecule?
The MIC was 0.25 µg/mL.

What about the MIC (Klebsiella pneumoniae [9]) of the same molecule?
Its MIC is 1 µg/mL.

What about the MIC (Klebsiella pneumoniae [10]) of the same molecule?
The MIC was 2 µg/mL.

And the MIC (Klebsiella pneumoniae [11])?
Its MIC is greater than 64 µg/mL.

And the MIC (Enterobacter cloacae)?
Its MIC is greater than 64 µg/mL.

What about the MIC (Klebsiella pneumoniae [12]) of the same molecule?
The MIC was 1 µg/mL.

And the MIC (Escherichia coli [13])?
The MIC was 1 µg/mL.

What about the MIC (Klebsiella pneumoniae [14]) of the same molecule?
The MIC was greater than 64 µg/mL.

What about the MIC (Escherichia coli [15]) of the same molecule?
The MIC was greater than 64 µg/mL.

What about the MIC (Klebsiella pneumoniae [16]) of the same molecule?
Its MIC is greater than 64 µg/mL.

What about the MIC (Klebsiella pneumoniae [3]) of the same molecule?
Its MIC is 0.25 µg/mL.
